Source: PubChem BioAssay
GRK2 aptamer HTS = compounds blocking aptamer binding on GRK2 – biochemical, human GRK2, bead flow cytometry, HTS, primary screen; inhibition of aptamer binding, % at 10 µM; Beta-adrenergic receptor kinase 1 (Homo sapiens), P25098; 330,000 compounds, 0.59% hits; AID 488847, 2010; FAM-aptamer displacement from GRK2;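 active = inhibition of aptamer binding above 40%, roughly 3 SD of noise, on plates passing a quality check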;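 note: median bead fluorescence of bound FAM aptamer so fluorescent compounds give negative values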
STEP block = STEP phosphatase inhibitors, primary screen, biochemical, fluorescence intensity, uHTS; inhibition, % at 20 µM; recombinant STEP, OMFP fluorogenic substrate; 360,000 compounds, 0.25% hits;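 active = inhibition at 20 µM, scaled per plate between control wells, above about 37%, limit read from the data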;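 note: 0% = DMSO with enzyme and substrate and 100% = substrate only without enzyme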
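Material: STEP (striatal-enriched tyrosine phosphatase) enzyme, cell-free | Medium: 50 mM Bis-Tris pH 6.0 with 2.5 mM DTT and 0.005% Tween 20 | Read-out: Percent inhibition scaled to no-enzyme and uninhibited-enzyme controls, plate-pattern corrected | Signal: Fluorescence read at 480 nm ex / 540 nm em | Times: 20 min reaction, room temperature, in the dark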
DNMT1 inh = human DNMT1 methyltransferase inhibitors, primary screen, biochemical, molecular beacon, fluorescence, HinP1I cleavage, uHTS; inhibition (reported as % activation of signal), % at 10 µM; AID 588458, 2011; 360,000 compounds, 0.83% hits; in the data active = inhibition above about 50%
SUMO1 PPI mod = modulators of SUMO1 protein-protein interactions, primary screen, biochemical, uHTS. inhibition, % at 20 µM. 360,000 compounds, 0.33% hits. SUMO1 binding to a labelled peptide, TR-FRET, 1 h. Small ubiquitin-related modifier 1 (Homo sapiens), P63165; in the data active = inhibition above about 37%
Target sequence (P63165 whole entry, looked up): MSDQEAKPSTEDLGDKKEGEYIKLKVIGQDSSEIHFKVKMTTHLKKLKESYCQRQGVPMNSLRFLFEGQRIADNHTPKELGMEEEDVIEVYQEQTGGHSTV
LMPTP block = LMPTP phosphatase inhibitors, primary screen, biochemical, fluorescence intensity, uHTS. recombinant LMPTP-A, OMFP fluorogenic substrate. inhibition, % at 20 µM. 360,000 compounds, 0.22% hits;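 active = compounds that cut the enzyme signal by at least half of the control window in the single-dose screen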;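 note: plate controls were DMSO wells with enzyme plus substrate for no effect and substrate without enzyme for full effect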
Target sequence (P24666 whole entry, looked up): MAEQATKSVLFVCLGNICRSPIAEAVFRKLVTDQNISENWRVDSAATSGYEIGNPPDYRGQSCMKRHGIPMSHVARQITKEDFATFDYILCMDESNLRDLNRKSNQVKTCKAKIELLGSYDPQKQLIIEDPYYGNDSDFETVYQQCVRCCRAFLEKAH
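Assay system: LMPTP-A phosphatase enzyme | Input: 0.625 nM enzyme | Also added: Fluorogenic phosphatase substrate OMFP at 400 µM final | Compound dosing: One test concentration per compound, 20 µM, with 3% DMSO overall | Schedule: 50 min enzyme reaction at room temperature, protected from light | Signal: Fluorescence intensity | Benchmarks: no-enzyme and uninhibited controls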
Scp-1 inhibitor = Scp-1 phosphatase inhibitors, primary screen, biochemical, colorimetric, uHTS; AID 493091, 2011; inhibition, % at 20 µM; Recombinant Scp1, phosphopeptide, malachite green phosphate absorbance; 340,000 compounds, 0.88% hits;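 active = inhibition above about 50% at 20 µM, limit read from the data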;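 note: plate controls were DMSO wells with enzyme for no effect and wells lacking enzyme for full effect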
Target sequence (Q9GZU7 76-261 limits assumed): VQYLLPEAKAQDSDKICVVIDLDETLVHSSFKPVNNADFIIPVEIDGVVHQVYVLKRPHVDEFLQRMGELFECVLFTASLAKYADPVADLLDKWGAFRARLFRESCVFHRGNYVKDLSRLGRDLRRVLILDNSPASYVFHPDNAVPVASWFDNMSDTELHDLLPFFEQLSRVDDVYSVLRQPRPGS
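Times: enzyme reaction 45 min at room temperature, colour 5 min, stabilisation 30 min. Material: SCP-1 catalytic fragment, aa 76-261. Medium: Acidic Tris acetate buffer with magnesium and detergent. Signal: colorimetric free-phosphate detection, absorbance 630 nm. Read-out basis: % inhibition of SCP-1 phosphate liberation. Reagent: Phosphorylated 17-residue peptide substrate.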
Scp1 confirm = Scp-1 phosphatase inhibitors, retest, confirmation, biochemical, colorimetric, single concentration; 2,500 compounds, 61% hits; recombinant SCP-1 catalytic domain, phosphate release, malachite green absorbance; AID 540281, 2011; shares compounds with Scp-1 inhibitor; inhibition, % at 20 µM;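 note: plate controls were DMSO with enzyme for no effect and buffer wells lacking enzyme for full effect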
Scp-1 MG ctr = colorimetric readout interference by compounds, confirmation, artefact control for Scp-1 inhibitor project, biochemical, single concentration; Colorimetric interference counterscreen, malachite green absorbance 630 nm; shares compounds with Scp-1 inhibitor; apparent inhibition (interference), % at 20 µM; 2,500 tested, under 10 active; AID 540313, 2011;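 note: compounds added after enzyme reaction finished so only phosphate colour detection is probed; plate controls were DMSO wells with completed Scp-1 reaction for no effect and substrate wells lacking enzyme for full effect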
Scp-1 Tm shift = Scp-1 binding by thermal shift, confirmation, orthogonal assay for Scp-1 inhibitor project, biophysical, differential scanning fluorimetry; shares compounds with Scp-1 inhibitor; Recombinant SCP1, Sypro Orange thermal shift Tm; thermal shift relative to vanadate control, % at 40 µM; 1,500 compounds, 25% hits;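 active = substances whose mean melting-temperature shift, as a percentage of the reference inhibitor's shift, reaches about 5.3%, limit read from the data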;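 note: 0% = Tm of DMSO wells and 100% = Tm with sodium orthovanadate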
Numbers without * were called inactive; · = no result shown. The list is not random: actives were taken first. Their share in the collection is about 2.1%.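 Rule for the calls, unless noted: active = inhibition of at least 30% at 20 µM; inactive = the rest.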

SMILES | GRK2 aptamer HTS | STEP block | DNMT1 inh | SUMO1 PPI mod | LMPTP block | Scp-1 inhibitor | Scp1 confirm | Scp-1 MG ctr | Scp-1 Tm shift
CCc1nc2c(OCC=C(C)C)cccn2c1N(C)C(=O)c1ccc(OC)cc1 | · | 0 | -1 | -2 | 0 | · | · | · | ·
CCCCCn1nnnc1C1(C)CCC(=O)N1Cc1ccco1 (stereo not given) | · | · | · | 4 | -1 | · | · | · | ·
COc1ccc(OC)c(C2CC(=O)c3c([nH]c(C(=O)OCC4CCCO4)c3C)C2)c1 (stereo not given) | 3 | 4 | -3 | 5 | 2 | -13 | · | · | ·
CC1CC(=O)Nc2ccccc2N1C(=O)CSc1ccc2ccccc2n1 (stereo not given) | 9 | 1 | 1 | -2 | 0 | 7 | · | · | ·
CC[n+]1c(/C=C(/C)SC)sc2ccccc21 | 8 | -2 | 2 | -4 | 0 | -11 | · | · | ·
CCc1nc2c(OCc3ccc(F)c(F)c3)cccn2c1N(C)C(=O)c1ccc(OC)cc1 | · | 1 | -5 | 0 | 1 | · | · | · | ·
Cc1cc(C)n2c(SC/C(O)=C(\C#N)c3nc4ccccc4[nH]3)nnc2n1 | 0 | 0 | 49 | 35 | 17 | 76* | 63* | -5 | 11*
Cc1ccc(-n2c(=O)c3cc4c(=O)n(-c5ccc(C)c(C)c5)c(=O)c4c(C(=O)c4ccc(C(=O)O)cc4)c3c2=O)cc1C | 0 | 97* | 34 | 90* | 83* | 91* | 75* | -11 | 10*
O=C1C(O)=CC(=C(c2ccccc2)c2ccccc2)c2ccccc21 | · | 3 | -7 | -19 | 4 | -10 | · | · | ·
C[C@@H]1CC=C[C@@H]2[C@H]1C(=O)N(Cc1ccccc1)[C@H]2c1cccc(C#Cc2ccccc2)c1 | 0 | 2 | 3 | -1 | 5 | 70* | 42* | -22 | -16
Cc1ccc(/C=N/NC(=O)c2cccc(S(=O)(=O)Nc3ccccc3Cl)c2)o1 | 0 | 4 | 0 | 35 | 0 | -14 | · | · | ·
CCc1noc(C)c1C(=O)Nc1cc(C(F)(F)F)ccc1-n1cncn1 | 0 | 2 | 0 | -1 | -2 | 65* | -7 | -8 | ·
COCCCn1nnnc1SCC(=O)Nc1nc(C)c(C)s1 | 0 | 2 | -3 | 3 | 0 | 52* | -10 | -11 | ·
O=c1c2ccccc2sn1-c1cc(S(=O)(=O)N2CCOCC2)ccc1N1CCCC1 | 5 | -3 | -8 | 8 | -1 | 88* | 55* | -19 | -64
O=C(Nc1ccc(Br)cc1Cl)c1cnccn1 | 14 | 2 | 48 | 7 | 0 | 68* | 55* | -23 | 8.8*
Cc1c(C(=O)OCC[N+]2(C)CCCCC2)oc2ccccc12 | 1 | 1 | -5 | -3 | -1 | 89* | 4 | -19 | ·
O=C(N/N=C/c1ccc([N+](=O)[O-])cc1)c1cccs1 | 0 | 26 | -1 | -14 | 5 | 60* | 53* | -20 | 4
O=c1c2c3c(sc2nc(NCCO)n1Cc1ccco1)CCCCC3 | 4 | -1 | -3 | -1 | 0 | -7 | · | · | ·
O=C(COC(=O)c1ccccc1NCCO)Nc1cccc(S(=O)(=O)NC2=NCCCCC2)c1 | 4 | -1 | 5 | 4 | 2 | 58* | 48* | -11 | -14
